An excerpt weighted towards active compounds, which were near 2.9% of everything screened.
CHO-K1 Ca antag = nonselective inhibitor or artifact in parental CHO-K1 cells; inhibition, % at 3 µM; ATP-induced calcium, Fluo-8 fluorescence; 360,000 tested, 0.6% active; AID 602250;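 active = inhibition above a per-plate cutoff, the plate's mean sample inhibition plus 3 SD, cut at about 24% in these data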
M1 ag parental = nonselective activator or artifact in parental CHO-K1 cells | Fluo-8 calcium fluorescence; scaled to maximal ATP response, vehicle zero | activation, % at 3 µM | 360,000 tested, 0.48% active | AID 602248; in the data active = activation above about 15%;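 note: untransfected CHO-K1 host cells lacking M1 receptor as counterscreen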
OX1R antag-1 = human HCRTR1 antagonism; CHO/OX1R cells, Fluo-8 calcium fluorescence, orexin A; inhibition, % at 5 µM; 330,000 tested, 0.43% active; AID 434989;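 active = inhibition above its plate's threshold, mean inhibition of all tested compounds on the plate plus 3 SD, cut at about 37% in these data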
Target sequence (O43613 whole entry, looked up): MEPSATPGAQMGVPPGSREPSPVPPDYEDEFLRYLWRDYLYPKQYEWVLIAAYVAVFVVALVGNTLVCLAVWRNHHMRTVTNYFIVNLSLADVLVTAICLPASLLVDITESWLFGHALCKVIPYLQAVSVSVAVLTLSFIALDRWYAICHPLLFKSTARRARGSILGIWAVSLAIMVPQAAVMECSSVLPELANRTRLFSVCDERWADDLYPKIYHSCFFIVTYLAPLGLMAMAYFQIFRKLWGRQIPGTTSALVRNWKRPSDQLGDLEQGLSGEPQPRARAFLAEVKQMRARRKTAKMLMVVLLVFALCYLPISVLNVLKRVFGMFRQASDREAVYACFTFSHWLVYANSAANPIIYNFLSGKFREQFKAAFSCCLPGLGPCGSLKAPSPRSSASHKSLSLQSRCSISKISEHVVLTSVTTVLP
M1 PAM parental = counter-screen for M1 PAMs: effect in parental CHO-K1 cells; ATP EC20, Fluo-8 calcium fluorescence; 0% at ATP EC20, 100% at ATP max; activation, % at 3 µM; 360,000 tested, 0.02% active; AID 602247;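 active = activation above the run cutoff, the mean activation of all test compounds plus 3 SD, cut at about 40% in these data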;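 note: peak over basal fluorescence ratio in a 140 s read after ATP addition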
OX1R antag-2 = blocks the human orexin 1 receptor; O43613; OX1R-expressing cells, FRET antagonist read-out; 330,000 tested, 1.8% active; inhibition, % at 6.6 µM; in the data active = inhibition mostly above about 38%, no sharp cut-off; inactive = mostly below about 40%
CHO parental Ca = counter-screen: ATP calcium response change in parental CHO cells | parental CHO-K1, ATP-induced calcium, Fluo-8 fluorescence | inhibition, % at 5.6 µM | 330,000 tested, 0.63% active | AID 463079;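 active = inhibition above that plate's mean sample inhibition plus 3 SD, cut at about 26% in these data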
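Test system: parental CHO cells; detection: calcium-sensitive Fluo-8 fluorescence; evaluation: percent inhibition of calcium signal; also added: ATP as calcium-mobilizing challenge; repeats: one well per compound; control set: ATP-challenged DMSO wells low, unchallenged DMSO wells high; compound: single nominal dose of 5.6 µM per compound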
OX1R HTRF conf = OX1R (human) antagonism, HTRF confirmed; shares compounds with OX1R antag-2; OX1R-expressing cells, HTRF antagonist assay; inhibition, % at 6.6 µM; 1,800 tested, 49% active; AID 492964; in the data active = inhibition above about 55%;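 note: CHO cells expressing OX1R stimulated with orexin A at about EC80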
CHO-K1 HTRF cnt = counter-screen: parental CHO-K1 HTRF response | parental CHO-K1 cells, HTRF counterscreen | inhibition, % at 6.6 µM | shares compounds with OX1R antag-2 | AID 493232 | 1,800 tested, 48% active; in the data active = inhibition above about 17%
A number is an active result; - = inactive; . = no result shown.

SMILES | CHO-K1 Ca antag | M1 ag parental | OX1R antag-1 | M1 PAM parental | OX1R antag-2 | CHO parental Ca | OX1R HTRF conf | CHO-K1 HTRF cnt
CCNc1sc(C(=O)c2cccs2)c(N)c1-c1nc2ccccc2s1 | - | - | - | - | - | - | . | .
CC12CCC(=O)N1C(C(=O)NNC(=O)c1ccccc1Cl)CS2 (stereo not drawn) | - | - | - | - | - | - | . | .
O=C(N/N=C/c1cccc([N+](=O)[O-])c1)c1ccc2nc[nH]c2c1 | - | - | - | - | - | - | . | .
COc1cccc(CN(Cc2ccccc2F)S(=O)(=O)c2ccc(S(=O)(=O)NCc3ccccc3)cc2)c1 | - | - | - | - | - | - | . | .
Cn1ccc2c(-c3ccc(C(=O)O)cc3)cc3c(c21)C1CCC3C1 (stereo not drawn) | - | - | . | - | . | . | . | .
Cc1cccc(-n2c3nc(=O)[nH]c(=O)c-3cc3cc([N+](=O)[O-])ccc32)c1 | - | - | - | - | 77 | - | 68 | 66
O=C(COC(=O)c1cc(=O)[nH]c2ccccc12)Nc1ccc(F)cc1 | - | - | - | - | - | - | . | .
CCOC(=O)c1nn(-c2ccccc2)c(=O)c(C#N)c1C | - | - | - | - | 145.4 | - | - | 81.0
COc1cccc2cc(C(=O)NCc3ccccn3)c(=O)oc12 | - | - | - | - | 116 | - | - | 34
C=CC[C@@H](CC(=O)OC(C)(C)C)C(=O)OC[C@@H]1CCCN1C(=O)[C@@H](CC=C)CC(=O)N[C@@H](CO)Cc1ccccc1 | - | - | - | - | - | - | . | .
c1ccc(C[n+]2cccc3c4ccccc4ccc32)cc1 | - | - | - | - | 77 | - | - | 47
CC(C)Cn1c(/C=C/c2ccccc2)nc2ccccc21 | - | - | - | - | - | - | . | .
COc1ccccc1N(CC(=O)NCCSc1ccccc1)S(=O)(=O)c1ccccc1 | - | - | - | - | 81 | - | 60 | -
CC(C)N(C(=O)Cn1cnc2cc([N+](=O)[O-])ccc2c1=O)C(C)C | . | . | - | . | 141 | - | - | 93
CN1CCC(N(C)C(=O)/C(C#N)=C/c2ccc(OC(F)F)cc2)CC1 | - | - | . | - | . | . | . | .
CCOCCCn1c(=N)c(C(N)=S)cc2c(=O)n3cccc(C)c3nc21 | - | - | - | - | 87 | - | - | 42
C/C(=N\Nc1ccc(C(=O)O)cc1)c1ccc(S(=O)(=O)NCc2ccco2)cc1 | - | - | - | - | - | - | . | .
CC(=O)Nc1ccc(Sc2ncccc2C(=O)Nc2cc(Cl)cc(Cl)c2)cn1 | - | - | - | - | - | - | . | .
Cc1ccc(S(=O)(=O)N2[C@@H](c3cccc(Cl)c3)C(C(=O)O)=CC[C@H]2c2ccc3c(c2)OCO3)cc1 | - | - | - | - | 83 | - | 87 | -
O=C(N=Nc1c(O)[nH]c2ccccc12)c1cccc(S(=O)(=O)Nc2ccccc2Cl)c1 | - | - | - | - | 84 | - | 92 | -
COc1ccc2cc(C(=O)NCc3ccccc3)c(=O)oc2c1 | - | - | - | - | - | - | . | .
COc1cccc(OC)c1C(=O)Nc1cccc(NC(=O)c2cccs2)c1 | - | - | - | - | - | - | . | .
O=C(NCC1CCCO1)c1ccc2c(c1)S(=O)(=O)c1ccccc1C2=O (stereo not drawn) | - | - | - | - | 81 | - | 61 | 63
Cc1ccc(-c2nc3ccccc3o2)cc1NC(=O)Cc1cccs1 | - | - | - | - | - | - | . | .
CN1C(=O)C2(N=c3ccccc3=N2)c2ccccc21 | - | - | - | - | 79 | - | 86 | -
SMILES | CHO-K1 Ca antag | M1 ag parental | OX1R antag-1 | M1 PAM parental | OX1R antag-2 | CHO parental Ca | OX1R HTRF conf | CHO-K1 HTRF cnt
CCOC(=O)N/N=C\c1ccc([N+](=O)[O-])o1 | - | - | - | - | 78.2 | - | - | 79.3
O=[N+]([O-])c1cnc(Nc2ccc(Cl)cn2)c([N+](=O)[O-])c1 | - | - | - | - | 96.9 | - | - | 45.3
CCCN1CCc2c(sc3nc(SC)n(-c4ccccc4)c(=O)c23)C1 | - | - | - | - | - | - | . | .
CC(=O)Oc1cccc(N2C(=O)c3cccc4c([N+](=O)[O-])ccc(c34)C2=O)c1 | - | - | - | - | 114.9 | - | 99.0 | 72.4
COc1ccc(OC)c(NS(=O)(=O)c2cc3c4c(c2)CCN4C(=O)CC3)c1 | - | - | . | - | . | . | . | .
Cc1ccc(S(=O)(=O)NC(C)C(=O)NC(C)c2cccs2)cc1 (stereo not drawn) | - | - | - | - | - | - | . | .
COCCNCC(=O)Nc1ccc(C)c(S(=O)(=O)N2CCCCC2)c1 | - | - | - | - | 100.3 | - | - | -
Cc1ccccc1NC1=C/C(=N\S(=O)(=O)c2cccs2)c2ccccc2C1=O | - | - | - | - | - | - | . | .
NC(=O)c1ccc(SCC(=O)NC2CCCCC2)c([N+](=O)[O-])c1 | - | - | - | - | 77 | - | - | 35
CCOC(=O)c1nnn(-c2ccc([N+](=O)[O-])cc2[N+](=O)[O-])c1C | - | - | - | - | 143 | - | - | 73
CC(=O)N1CCn2c3c(c(=O)c4cc(C)ccc42)CCC31 (stereo not drawn) | - | - | - | - | 82 | - | - | -
COc1cc(C(=O)Nc2cc(S(=O)(=O)N3CCOCC3)ccc2N2CCOCC2)cc(OC)c1C | - | - | . | - | . | . | . | .
COc1ccc(/C=C/C(=O)O/N=C(\N)c2ccccc2)cc1OC | - | - | - | - | 81.4 | - | - | -
CCOC(=O)C1Nc2ccccc2C2C(O)C(O)CC12 (stereo not drawn) | - | - | - | - | 83 | - | - | 20
Oc1c(Cl)cc(Cl)cc1CNc1nc2ccccc2[nH]1 | - | - | - | - | - | - | . | .
Cn1c(N)c(C(=O)COC(=O)c2ccc([N+](=O)[O-])o2)c(=O)n(C)c1=O | - | - | - | - | 104.7 | - | - | 54.6
CC(=NNC1=NCCN1)c1cnn(C2=NCCN2)c1C | - | - | . | - | . | . | . | .
Cc1noc(/C=C/c2cccnc2)c1[N+](=O)[O-] | - | - | - | - | 79.3 | - | 68.1 | 83.6
CC(C)N(C(=O)C[n+]1ccc(/C=N/O)cc1)C(C)C | - | - | - | - | - | - | . | .
COC(=O)c1ccccc1C(=O)N1CCC(CCC(=O)NC2CC2)CC1 | - | - | - | - | - | - | . | .
COc1ccc2oc(=O)c(C(=O)NCc3cccnc3)cc2c1 | - | - | - | - | 82.6 | - | - | 40.0
COc1c(C)cc(C(=O)C2CCCN(C(=O)c3cc(C)on3)C2)cc1C (stereo not drawn) | - | - | - | - | - | - | . | .
Cc1ccc(N=Nc2c(=O)[nH]n3c(C)cc(C)nc23)cc1 | - | - | - | - | 174 | - | - | 80
Cc1cc(C)n2[nH]c(=O)c(N=Nc3ccc(S(N)(=O)=O)cc3)c2n1 | - | - | - | - | 88 | - | 57 | 85
COc1ccc(CCNC(=O)CNS(=O)(=O)c2ccc(Br)s2)cc1OC | - | - | - | - | - | - | . | .
